Source: PubChem BioAssay
The source made the active and inactive calls.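 Rule for the calls: active = mean duplicate activation above the buffer control mean plus 5 SD of those controls; inactive = the rest.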

Target: Potassium voltage-gated channel subfamily E member 1 (Homo sapiens) + Potassium voltage-gated channel subfamily KQT member 1 (Homo sapiens) (UniProt P15382+P51787)
Experiment: KCNQ1-E1 channel activation – thallium flux, CHO-K1 KCNQ1/E1 cells, selectivity assay for KCNQ1 potentiator project, confirmation (AID 493186)
Settings: FluxOR thallium flux, at 10 µM
Outline: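 Test system: CHO-K1 cells with KCNQ1/E1; dosing: one test concentration; signal: FluxOR Tl+ flux fluorescence, kinetic read; incubation: 90-min dye loading then 20-min compound exposure, both at room temperature; read-out basis: percent of R-L3 effect over buffer; replication: duplicate wells per compound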

Sequence of Potassium voltage-gated channel subfamily E member 1 (Homo sapiens) + Potassium voltage-gated channel subfamily KQT member 1 (Homo sapiens) (P51787 whole entry, looked up): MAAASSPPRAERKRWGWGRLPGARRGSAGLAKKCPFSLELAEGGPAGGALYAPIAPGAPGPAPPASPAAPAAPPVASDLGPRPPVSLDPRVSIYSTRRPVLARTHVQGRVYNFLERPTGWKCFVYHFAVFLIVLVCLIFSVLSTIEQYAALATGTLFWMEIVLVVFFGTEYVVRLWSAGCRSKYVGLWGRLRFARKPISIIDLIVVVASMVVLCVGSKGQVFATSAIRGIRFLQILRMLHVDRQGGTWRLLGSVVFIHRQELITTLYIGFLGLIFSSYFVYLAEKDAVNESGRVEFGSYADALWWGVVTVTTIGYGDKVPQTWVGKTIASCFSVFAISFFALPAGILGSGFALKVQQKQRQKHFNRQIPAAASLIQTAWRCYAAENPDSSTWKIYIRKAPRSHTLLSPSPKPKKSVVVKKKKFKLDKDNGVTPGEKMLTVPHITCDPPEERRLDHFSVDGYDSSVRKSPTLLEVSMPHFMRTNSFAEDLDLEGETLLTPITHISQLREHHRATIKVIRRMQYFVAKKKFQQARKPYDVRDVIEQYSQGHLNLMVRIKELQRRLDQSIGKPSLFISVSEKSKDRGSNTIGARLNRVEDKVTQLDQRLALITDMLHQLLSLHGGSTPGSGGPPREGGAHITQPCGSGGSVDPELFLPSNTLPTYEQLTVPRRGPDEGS

outcome, inactive:
CC(C)NS(=O)(=O)c1ccc(NC(=O)C(C)Oc2ccc(C(=O)c3ccccc3)cc2)cc1 (centres undefined)
O=C1C=CC(=O)N1CCNc1ncc(C(F)(F)F)cc1Cl
O=C(O)CCCN1C(=O)/C(=C\c2ccc(-c3nc4ccccc4s3)o2)SC1=S
CCN(CC)c1ncnc2sc3c(c12)CCC3
